13 compounds from ChEMBL document CHEMBL1687899, “Structure-activity relationships in nucleotide oligomerization domain 1 (Nod1) agonistic γ-glutamyldiaminopimelic acid derivatives” (J Med Chem, 2011) can be followed below.

The target in the test is T1, Nucleotide-binding oligomerization domain-containing protein 1 (Homo sapiens, UniProt Q9Y239).
T1 sequence (Q9Y239 whole entry): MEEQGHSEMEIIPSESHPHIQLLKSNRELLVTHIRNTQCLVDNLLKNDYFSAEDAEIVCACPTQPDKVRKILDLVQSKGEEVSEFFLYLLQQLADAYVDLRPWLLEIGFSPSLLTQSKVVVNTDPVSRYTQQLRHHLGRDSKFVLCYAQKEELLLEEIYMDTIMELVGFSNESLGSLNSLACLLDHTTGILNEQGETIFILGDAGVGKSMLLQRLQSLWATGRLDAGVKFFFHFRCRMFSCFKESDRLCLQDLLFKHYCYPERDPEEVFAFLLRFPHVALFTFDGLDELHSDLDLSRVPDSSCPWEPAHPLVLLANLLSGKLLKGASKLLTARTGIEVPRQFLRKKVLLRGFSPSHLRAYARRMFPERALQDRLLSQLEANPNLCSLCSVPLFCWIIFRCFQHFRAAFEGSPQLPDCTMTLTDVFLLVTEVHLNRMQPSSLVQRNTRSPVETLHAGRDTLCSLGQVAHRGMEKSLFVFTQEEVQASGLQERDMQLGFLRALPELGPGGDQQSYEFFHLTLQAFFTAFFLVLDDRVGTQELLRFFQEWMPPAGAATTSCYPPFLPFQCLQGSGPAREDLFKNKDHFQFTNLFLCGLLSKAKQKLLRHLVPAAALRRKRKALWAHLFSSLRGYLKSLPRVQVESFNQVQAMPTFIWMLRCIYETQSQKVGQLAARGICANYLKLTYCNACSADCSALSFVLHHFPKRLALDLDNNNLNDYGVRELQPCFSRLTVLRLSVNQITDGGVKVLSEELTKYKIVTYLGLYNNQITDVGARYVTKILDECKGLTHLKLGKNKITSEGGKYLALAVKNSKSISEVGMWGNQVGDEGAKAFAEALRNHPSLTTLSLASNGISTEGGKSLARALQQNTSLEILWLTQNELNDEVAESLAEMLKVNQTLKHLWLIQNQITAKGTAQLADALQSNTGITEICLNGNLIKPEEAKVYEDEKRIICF
As to the kind of experiment: Agonist activity at human NOD-1 expressed in human HEK293 cells assessed as NF-kappaB induction by spectrophotometric analysis. Type of test: functional, cell-based. The essentials: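 HEK-Blue cells (HEK293 stably transfected with human Nod1 and an NF-κB/AP-1-inducible secreted alkaline phosphatase reporter) were kept in selection medium with zeocin and normocin. Cells at ~10^5 cells/mL were grown to confluency and then given graded compound concentrations. Supernatant sAP was read spectrophotometrically at 620 nm with an alkaline phosphatase-specific chromogen.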

By EC50 is commonly meant the concentration at which the effect is half-maximal. As for `CCCCCCCCCCCC(=O)N[C@H](CCC(=O)NC(CCCC1NC(N)=NC1=O)C(=O)O)C(=O)O` (stereo partly drawn), the EC50 is 1.31 nM.

Take `CCCCCCCCCCCC(=O)N[C@H](CCC(=O)NCCCC[C@H](N)C(=O)O)C(=O)O`: the EC50 was determined as 0.96 nM.

As to `CCCCCCCCCCCC(=O)N[C@H](CCC(=O)N[C@H](CCCCN)C(=O)O)C(=O)O`, the 50% effective concentration (EC50) was > 100 nM.

Consider `CCCCCCCCCCCC(=O)N[C@H](CCC(=O)NCCCC[C@@H](N)C(=O)O)C(=O)O`, for which the concentration for a half-maximal effect (EC50) came to 0.37 nM.

As for `CCCCCCCCCCCSC(=O)[C@H](N)CCC(=O)NC(CCCC(N)C(=O)OCC)C(=O)OCC` (stereo partly drawn), the EC50 was determined as 0.181 nM.

`CCCCCCCCCCCCCCCCN(CCCCCCCCCCCCCCCC)[C@H](CCC(=O)NC(CCCC(N)C(=O)O)C(=O)O)C(=O)O` (stereo partly drawn): the EC50 came to 0.12 nM.

For `CCCCCCCCCCCC(=O)N[C@H](CCC(=O)NCCCCCN)C(=O)O`, the concentration giving a half-maximal response (EC50) is > 100 nM.

In the case of `CCCCCCCCCCCOC(=O)CCCC(=O)NC(CCCC(N)C(=O)O)C(=O)O` (stereo not drawn), the EC50 is 0.39 nM.

For the compound `CCCCCCCCCCCC(=O)N[C@H](CCC(=O)NC(CCCCC(=O)O)C(=O)O)C(=O)O` (stereo partly drawn), the EC50 was > 100 nM.

As for `CCCCCCCCCCCC(=O)NC(CCCC(NC(=O)CC[C@@H](NC(=O)CCCCCCCCCCC)C(=O)O)C(=O)O)C(=O)O` (stereo partly drawn), the EC50 turned out to be 0.58 nM.

On to `CCCCCCCCCCCOC(=O)[C@@H](CCC(=O)NC(CCCC(N)C(=O)O)C(=O)O)NC(=O)CCCCCCCCCCC` (stereo partly drawn), for which the EC50 was found to be 0.134 nM.

As for `CCCCCCCCCCCC(=O)N[C@H](CCC(=O)NC1CCCCNC1=O)C(=O)O` (stereo partly drawn), the EC50 worked out at 1.73 nM.

Regarding `CCCCCCCCN(CCCCCCCC)[C@H](CCC(=O)NC(CCCC(N)C(=O)O)C(=O)O)C(=O)O` (stereo partly drawn), the 50% effective concentration (EC50) was 0.2 nM.
